Laboratory results from ChEMBL document CHEMBL1156186, “Anti-AIDS agents 81. Design, synthesis, and structure-activity relationship study of betulinic acid and moronic acid derivatives as potent HIV maturation inhibitors” (J Med Chem, 2010).
Calls of active or inactive are those of the source. The calls are words filed in the database; no cut-off is given here.

Key:
MT2 = assay: Cytotoxicity against human MT2 cells by XTT assay; format: cell-based
In short: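 Toxicity was read by XTT on mock-infected MT-2 cells (3×10⁵ cells/mL), run as a duplicate set of the infection plates without virus, with medium added on day 1 and the assay ended on day 4. IC₅₀ is the concentration toxic to 50% of cells. Values are the average of at least two experiments.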

[1] = tested on: Human immunodeficiency virus 1; assay: Antiviral activity against HIV1 3B infected in human MT2 cells assessed as inhibition of viral replication at 0.8 to 100 ug/mL treated 1 day after infection measured on after 4 days postinfection by p24 antigen ELISA; format: functional, organism-based
In short: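 MT-2 cells at 3×10⁵ cells/mL were infected with HIV-1 IIIB (125 TCID₅₀) in the presence of serially diluted sample, and fresh medium was added on day 1 post-infection. Supernatants were harvested on day 4 for p24 antigen ELISA. EC₅₀ is the concentration giving 50% suppression of replication. Values are the average of at least two separate experiments.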

[2] = tested on: Human immunodeficiency virus 1; assay: Antiviral activity against HIV1 3B infected in human MT2 cells assessed as inhibition of viral replication treated 1 day after infection measured on after 4 days postinfection by p24 antigen ELISA; format: functional, organism-based; settings: Human immunodeficiency virus 1, 3B
[3] = Therapeutic index, IC50 for human MT2 cells to EC50 for HIV1 3B; format: cell-based; settings: read-out: Ratio IC50/EC50
In short: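 TI is calculated as IC₅₀ (XTT, mock-infected MT-2) divided by EC₅₀ (p24 ELISA, HIV-1 IIIB-infected MT-2), both taken on day 4 post-infection from parallel plates. Values are the average of at least two experiments.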

[4] = tested on: Human immunodeficiency virus 1; assay: Antiviral activity against HIV1 expressing CA-SP1 A1V mutant infected in human HeLa cells assessed as inhibition of virion-associated p25 to p24 conversion at 1 ug/mL after 2 days by Western blotting; format: functional, organism-based
In short: (§1)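 HeLa cells transfected with pNL4-3 bearing the A1V or L231M mutation and cultured with or without test compound. Two days post-transfection, cells labeled 2 h with ³⁵S-Met/Cys. Cell lysates prepared; virions pelleted by ultracentrifugation. Cell and viral lysates immunoprecipitated with HIV-Ig, then Western blotted for p25 and p24.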

[5] = tested on: Human immunodeficiency virus 1; assay: Antiviral activity against HIV1 expressing CA-SP1 A1V mutant infected in human HeLa cells assessed as inhibition of cell line-associated p25 to p24 conversion at 1 ug/mL after 2 days by Western blotting; format: functional, organism-based; in short: as §1
[6] = tested on: Human immunodeficiency virus 1; assay: Antiviral activity against wild type HIV1 NL4-3 infected in human HeLa cells assessed as inhibition of virion-associated p25 to p24 conversion at 1 ug/mL after 2 days by Western blotting; format: functional, organism-based
In short: (§2)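 HeLa cells were transfected with pNL4-3 proviral DNA and cultured with or without compound. Two days post-transfection, cells were metabolically labelled for 2 h with ³⁵S-Met/Cys. Cell lysates were prepared and virions were pelleted by ultracentrifugation. Both fractions were immunoprecipitated with HIV-Ig, and the p25 and p24 bands were examined by Western blotting.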

[7] = tested on: Human immunodeficiency virus 1; assay: Antiviral activity against HIV1 expressing […] L231M mutant infected in human HeLa cells assessed as inhibition of virion-associated p25 to p24 conversion at 1 ug/mL after 2 days by Western blotting; format: functional, organism-based; in short: as §1
[8] = tested on: Human immunodeficiency virus 1; assay: Antiviral activity against HIV1 expressing […] L231M mutant infected in human HeLa cells assessed as inhibition of cell line-associated p25 to p24 conversion at 1 ug/mL after 2 days by Western blotting; format: functional, organism-based; in short: as §1
[9] = tested on: Human immunodeficiency virus 1; assay: Antiviral activity against wild type HIV1 NL4-3 infected in human HeLa cells assessed as inhibition of cell line-associated p25 to p24 conversion at 1 ug/mL after 2 days by Western blotting; format: functional, organism-based; in short: as §2
[10] = tested on: Human immunodeficiency virus 1; assay: Antiviral activity against HIV1 NL4-3 infected in human MT4 cells assessed as inhibition of viral replication treated 1 day after infection measured on after 4 days postinfection by p24 antigen ELISA; format: functional, organism-based
In short: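 MT-4 cells were infected with HIV-1 NL4-3 variants at an MOI of 0.01 in 96-well format with test sample. Culture supernatants were collected on day 4 post-infection for p24 antigen capture ELISA.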

Row | EC50 [2] [µM] | SMILES | IC50 (MT2) [µM] | inhibition [1] | selectivity ratio [3] | further results
1 |  | CCCC(=O)O[C@H]1CC[C@]2(C)[C@H]3CC[C@@H]4C5=CC(C)(C)CC[C@]5(C(=O)O)CC[C@@]4(C)[C@]3(C)CC[C@H]2C1(C)C | > 10 | inactive |  | 
2 |  | C=C(C)[C@@H]1CC[C@]2(C(=O)O)CC[C@]3(C)[C@H](CC[C@@H]4[C@@]5(C)CC[C@H](OC(=O)C6CC=CCC6C(=O)O)C(C)(C)[C@@H]5CC[C@]43C)[C@@H]12 (some centres not stated) | 41.1 | inactive |  | 
3 |  | CC(C)CC(=O)O[C@H]1CC[C@]2(C)[C@H]3CC[C@@H]4C5=CC(C)(C)CC[C@]5(C(=O)O)CC[C@@]4(C)[C@]3(C)CC[C@H]2C1(C)C | > 10 | inactive |  | 
4 |  | CC(C)C(=O)O[C@H]1CC[C@]2(C)[C@H]3CC[C@@H]4C5=CC(C)(C)CC[C@]5(C(=O)O)CC[C@@]4(C)[C@]3(C)CC[C@H]2C1(C)C | > 10 | inactive |  | 
5 |  | CCC(=O)O[C@H]1CC[C@]2(C)[C@H]3CC[C@@H]4C5=CC(C)(C)CC[C@]5(C(=O)O)CC[C@@]4(C)[C@]3(C)CC[C@H]2C1(C)C | > 10 | inactive |  | 
6 | 0.12 | C=C(C)[C@@H]1CC[C@]2(C(=O)O)CC[C@]3(C)[C@H](CC[C@@H]4[C@@]5(C)CC[C@H](OC(=O)C[C@@H](C)C(=O)O)C(C)(C)[C@@H]5CC[C@]43C)[C@@H]12 | 43.8 |  | 365 | 
7 |  | CC1(C)C=C2[C@H]3CC[C@@H]4[C@@]5(C)CC[C@H](OC(=O)C6CCC6)C(C)(C)[C@@H]5CC[C@@]4(C)[C@]3(C)CC[C@@]2(C(=O)O)CC1 | > 10 | inactive |  | 
8 |  | CCC(C)C(=O)O[C@H]1CC[C@]2(C)[C@H]3CC[C@@H]4C5=CC(C)(C)CC[C@]5(C(=O)O)CC[C@@]4(C)[C@]3(C)CC[C@H]2C1(C)C (some centres not stated) | > 10 | inactive |  | 
9 |  | CC1(C)C=C2[C@H]3CC[C@@H]4[C@@]5(C)CC[C@H](OC(=O)C(C)(C)C)C(C)(C)[C@@H]5CC[C@@]4(C)[C@]3(C)CC[C@@]2(C(=O)O)CC1 | > 10 | inactive |  | 
10 |  | CC1(C)C=C2[C@H]3CC[C@@H]4[C@@]5(C)CC[C@H](OC(=O)C6CCCC6)C(C)(C)[C@@H]5CC[C@@]4(C)[C@]3(C)CC[C@@]2(C(=O)O)CC1 | > 10 | inactive |  | 
11 | 2.2 | C=C(C)[C@@H]1CC[C@]2(C(=O)O)CC[C@]3(C)[C@H](CC[C@@H]4[C@@]5(C)CC[C@H](OC(=O)[C@@H]6CCC[C@H]6C(=O)O)C(C)(C)[C@@H]5CC[C@]43C)[C@@H]12 | 41.9 |  | 19 | 
12 | 17.3 | C=C(C)[C@@H]1CC[C@]2(C(=O)O)CC[C@]3(C)[C@H](CC[C@@H]4[C@@]5(C)CC[C@H](OC(=O)[C@@H]6CCCC[C@H]6C(=O)O)C(C)(C)[C@@H]5CC[C@]43C)[C@@H]12 | 40.9 |  | 2.4 | 
13 |  | CCCCC(=O)O[C@H]1CC[C@]2(C)[C@H]3CC[C@@H]4C5=CC(C)(C)CC[C@]5(C(=O)O)CC[C@@]4(C)[C@]3(C)CC[C@H]2C1(C)C | > 10 | inactive |  | 
14 | 0.0013 | C=C(C)[C@@H]1CC[C@]2(C(=O)O)CC[C@]3(C)[C@H](CC[C@@H]4[C@@]5(C)CC[C@H](OC(=O)CC(C)(C)C(=O)O)C(C)(C)[C@@H]5CC[C@]43C)[C@@H]12 [BEVIRIMAT] | 42.8 |  | 32900 | 
15 |  | C=C(C)[C@@H]1CC[C@]2(C(=O)O)CC[C@]3(C)[C@H](CC[C@@H]4[C@@]5(C)CC[C@H](OC(=O)C6C7C=CC(C7)C6C(=O)O)C(C)(C)[C@@H]5CC[C@]43C)[C@@H]12 (some centres not stated) | 40.3 | inactive |  | 
16 |  | C=C(C)[C@@H]1CC[C@]2(C(=O)O)CC[C@]3(C)[C@H](CC[C@@H]4[C@@]5(C)CC[C@H](OC(=O)C[C@@](C)(CC)C(=O)O)C(C)(C)[C@@H]5CC[C@]43C)[C@@H]12 |  |  |  | inhibition [10]: inactive
17 | 0.0006 | C=C(C)[C@@H]1CC[C@]2(C(=O)O)CC[C@]3(C)[C@H](CC[C@@H]4[C@@]5(C)CC[C@H](OC(=O)CC(C)(CC)C(=O)O)C(C)(C)[C@@H]5CC[C@]43C)[C@@H]12 (some centres not stated) | 36.4 |  | 60700 | 
18 | 0.048 | C=C(C)[C@@H]1CC[C@]2(C(=O)O)CC[C@]3(C)[C@H](CC[C@@H]4[C@@]5(C)CC[C@H](OC(=O)CCC(C)(C)C(=O)O)C(C)(C)[C@@H]5CC[C@]43C)[C@@H]12 | 41.8 |  | 870 | 

Row | SMILES | EC50 [2] [µM] | IC50 (MT2) [µM] | inhibition [1] | selectivity ratio [3] | further results
19 | C=C(C)[C@@H]1CC[C@]2(C(=O)O)CC[C@]3(C)[C@H](CC[C@@H]4[C@@]5(C)CC[C@H](OC(=O)/C=C(/C)C(=O)O)C(C)(C)[C@@H]5CC[C@]43C)[C@@H]12 | 0.18 | 42.5 |  | 236 | 
20 | C=C(C)[C@@H]1CC[C@]2(C(=O)O)CC[C@]3(C)[C@H](CC[C@@H]4[C@@]5(C)CC[C@H](OC(=O)C[C@H](C)C(=O)O)C(C)(C)[C@@H]5CC[C@]43C)[C@@H]12 | 0.0087 |  |  | 3770 | Activity [4]: Active; Activity [5]: Active; Activity [6]: Active; Activity [7]: Active; Activity [8]: Active; Activity [9]: Active
